Beta2AR agonist = beta2AR agonists driving receptor internalization, primary screen, cell-based, FAP fluorogen, flow cytometry. 340,000 compounds, 0.43% hits. Am2.2-beta2AR cells. Beta-2 adrenergic receptor (Homo sapiens), P07550. response, % (concentration not given with the values);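 active means response above a set limit, near 3 SD of response in nonfluorescent compounds, cut at about 42% in these data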
UPR CHOP act = activators of apoptotic CHOP UPR arm, primary screen, cell-based, CHO-CHOP luciferase reporter, luminescence, uHTS | activation, % at 10 µM | AID 449763, 2010 | UPR activation; percent of tunicamycin response over DMSO baseline | 330,000 compounds, 0.34% hits;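 active means at 10 µM dose, activation of 40% or more, normalized to positive control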;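 further: 100% = tunicamycin at 10 µg/mL and 0% = DMSO alone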
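Dosing – one dose, 10 µM in 0.5% DMSO · System – CHO-CHOP cells, stable luciferase reporter of PERK-eIF2a-CHOP signalling · Input – 500 cells/well · Control set – tunicamycin 10 µg/mL final as positive, DMSO-only wells as negative · Timing – 6 h compound treatment, 37 °C · Measure – % activation vs tunicamycin · Technique – luminescence read with Steady-Glo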
UPR XBP1 act = activators of adaptive XBP1 UPR arm, primary screen, cell-based, CHO-XBP1 luciferase reporter, luminescence, uHTS; IRE1-XBP1 UPR activation; percent of tunicamycin response, DMSO as zero; activation, % at 20 µM; 330,000 compounds, 0.33% hits; AID 463104, 2010;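 active means versus positive control, 20 µM dose yields 30% or more activation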;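 further: 100% = tunicamycin at 10 µg/mL and 0% = DMSO only wells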
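Assay system: CHO-XBP1 luciferase reporter cells; Schedule: 6 h treatment, 37 °C; Detection: glow luminescence from Steady-Glo reagent; Benchmarks: high control tunicamycin 10 µg/mL final, low control DMSO vehicle only.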
Dynein cargo inh = inhibitors of GR-EGFP nuclear translocation, primary screen, dynein cargo transport inhibitor project, imaging, high-content, 3617.4 mouse cells. test concentration mostly 20 µM; stimulated with dexamethasone, 1 µM; stronger effect = lower value. 220,000 compounds, 0.47% hits. z-score, hits read low;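 active means plate z-score of nuclear minus cytoplasmic receptor signal below a set negative limit, without overly bright fluorescence or cell loss, cut at about -3.5 in these data, passing the limit was not always enough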;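 further: z-score of nuclear minus cytoplasmic ring GR-EGFP intensity difference per well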
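Schedule: 48 h induction, then 1 h compound, then 30 min agonist, 37 °C. Buffer or medium: tetracycline-free induction medium containing charcoal-stripped FBS. Reagent: 1.0 µM final dexamethasone stimulus. Evaluation: nuclear versus cytoplasmic GR-EGFP signal, averaged per well. Signal: high-content fluorescence imaging after fixation.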
Mdm2 MdmX PPI = inhibitors of human Mdm2-MdmX association, primary screen, cell-based, luminescence, split luciferase, SaOS-2, uHTS; SaOS-2 split-luciferase Mdm2/MdmX complementation; inhibition, % at 8 µM; 330,000 compounds, 3% hits; AID 485346, 2010;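 active means inhibition of at least 50% at 8 µM in the primary screen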
Target sequence (O15151 whole entry, looked up): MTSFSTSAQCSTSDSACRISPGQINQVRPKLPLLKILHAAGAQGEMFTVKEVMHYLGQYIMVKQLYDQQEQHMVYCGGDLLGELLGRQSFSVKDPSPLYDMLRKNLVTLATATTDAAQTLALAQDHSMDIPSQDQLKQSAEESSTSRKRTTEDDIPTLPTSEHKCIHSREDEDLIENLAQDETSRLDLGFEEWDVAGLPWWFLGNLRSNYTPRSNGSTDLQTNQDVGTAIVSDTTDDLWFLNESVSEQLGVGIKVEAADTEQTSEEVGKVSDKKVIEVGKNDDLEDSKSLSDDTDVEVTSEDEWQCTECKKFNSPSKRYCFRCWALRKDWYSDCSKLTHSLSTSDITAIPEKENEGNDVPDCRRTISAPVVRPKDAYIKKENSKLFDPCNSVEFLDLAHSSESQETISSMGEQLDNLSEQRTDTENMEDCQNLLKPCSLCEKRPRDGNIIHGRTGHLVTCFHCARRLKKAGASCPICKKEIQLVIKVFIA
Target sequence (Q00987 whole entry, looked up): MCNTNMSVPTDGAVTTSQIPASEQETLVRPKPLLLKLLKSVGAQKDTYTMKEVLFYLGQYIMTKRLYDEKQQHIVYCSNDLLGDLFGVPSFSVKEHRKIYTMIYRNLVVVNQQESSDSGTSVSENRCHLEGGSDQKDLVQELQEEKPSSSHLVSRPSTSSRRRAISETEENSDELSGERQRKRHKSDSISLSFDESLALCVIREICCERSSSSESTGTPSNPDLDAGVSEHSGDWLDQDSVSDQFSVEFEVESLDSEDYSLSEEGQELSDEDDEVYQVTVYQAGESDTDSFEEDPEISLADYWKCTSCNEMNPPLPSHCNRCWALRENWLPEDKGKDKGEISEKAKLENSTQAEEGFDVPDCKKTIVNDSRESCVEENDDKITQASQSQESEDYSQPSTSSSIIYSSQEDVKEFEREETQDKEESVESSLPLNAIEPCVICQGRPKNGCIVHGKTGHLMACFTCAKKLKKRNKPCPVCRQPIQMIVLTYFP
MDM2 E3 inh = MDM2-luciferase reporter signal enhancers, primary screen, MDM2 E3 ligase inhibitor project, cell-based, luminescence, 1536-well; 210,000 compounds, 0.11% hits; cell-based MDM2 ubiquitination luciferase reporter, 2 h; 0 = plate control, 100 = twice control, blank-subtracted; signal enhancement, % at 5 µM; AID 1230, 2008; E3 ubiquitin-protein ligase Mdm2 (Homo sapiens), Q00987;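 active means signal enhancement of 30% or more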;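 further: luminescence tracks abundance of the self-degrading MDM2-luciferase fusion protein; higher signal means inhibition of MDM2 E3 ligase activity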
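Assay system: mammalian cells stably expressing self-ubiquitinating, self-degrading MDM2 E3–luciferase fusion. Quantity: 2000 cells in each well. Medium: DMEM culture medium. Compound dosing: single-point 5 µM. Timing: cell settling 4 h, compound treatment 2 h, both 37 °C. Technique: luciferase luminescence. Read-out basis: percent signal gain over controls, blank-subtracted. Benchmarks: plate controls and plate blanks.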
Mdm2 MdmX conf = Mdm2-MdmX complex disruptors, retested hits, confirmation, luminescence, single concentration. shares compounds with Mdm2 MdmX PPI. inhibition, % at 8 µM. 10,000 compounds, 55% hits. Mdm2-MdmX binding, luminescent assay. AID 489028, 2010; in the data active means inhibition above about 40%
Full FLuc ctr = full-length luciferase signal inhibition, confirmation, counter-screen for Mdm2/MdmX interaction inhibitor project, cell-based, single concentration, SaOS-2; 6,200 compounds, 77% hits; shares compounds with Mdm2 MdmX PPI; SaOS-2 full-length luciferase counterscreen, luminescence; inhibition, % at 8 µM;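 active means mean inhibition at 8 µM reaching about 37%, which flags the compound as non-specific, limit read from the data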;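 further: p53-null SaOS-2 cells with luciferase driven by a doxycycline-inducible promoter; compound on cells about two nights before reading with doxycycline added after day one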
* hit, by the source's call; nt = no result shown. An excerpt weighted towards active compounds, which were near 3.7% of everything screened.

SMILES	Beta2AR agonist	UPR CHOP act	UPR XBP1 act	Dynein cargo inh	Mdm2 MdmX PPI	MDM2 E3 inh	Mdm2 MdmX conf	Full FLuc ctr
CC(C)=CCC/C(C)=C/CNC(=O)C[C@H]1C[C@H](C(=O)N2CCCCC2)[C@@]2(C)c3[nH]c4cc(CCC(=O)N(C)C)ccc4c3CCN2C1=O	1	10	4	nt	39	nt	nt	nt
O=C(Nc1ccncc1NC(=O)c1cccc([N+](=O)[O-])c1)c1cccc([N+](=O)[O-])c1	2	-1	-1	0.59	87*	-3	56*	31
Cc1cc(C(=O)CN2CCC(C)CC2)c(C)n1-c1ccccc1F	0	-3	-3	-0.11	66*	-45	76*	70*
COc1ccc(S(=O)(=O)/N=C2\C=C(Nc3ccc(O)cc3)C(=O)c3ccccc32)cc1	52*	-2	-7	nt	100*	nt	94*	7
O=C(OCC(=O)N1CCCC1=O)c1nc(Cl)c(Cl)c(Cl)c1Cl	16	7	-6	nt	77*	nt	26	nt
Cc1ccc(C(=O)COC(=O)c2nc(Cl)ccc2Cl)cc1	-7	1	-2	nt	17	nt	nt	nt
Cc1cccc(/C(N)=N/OC(=O)N2c3ccccc3Sc3ccccc32)c1	0	1	1	-0.61	64*	-62	1	nt
O=C(c1cccs1)N1CCc2c([nH]c3ccccc23)C1c1ccccn1 (centres undefined)	-3	1	2	0.16	11	4	nt	nt
COc1cc(F)cc(-c2ccc3c(c2)c(-c2cccs2)c(-c2cc(OC)cc(OC)c2)n3C)c1	4	-1	6	nt	54*	nt	55*	57*
COc1ccc(C(=O)O/N=C(\N)c2ccc(OC)c(OC)c2)cc1	-8	3	1	nt	86*	nt	18	nt
Cn1nnnc1Sc1ncnc2scc(-c3cccc4c3sc3ccccc34)c12	11	3	1	nt	100*	nt	67*	48*
COc1ccc(C(CNC(=O)C2COc3ccccc3O2)N2CCCC2)cc1 (centres undefined)	-2	1	-1	nt	-7	nt	nt	nt
COc1ccc(CNS(=O)(=O)CCNC(=O)c2ccc(OC)cc2)cc1	-3	1	0	nt	-29	nt	nt	nt
O=C(CSc1nnc(-c2ccc(O)cc2)o1)NNC(=O)c1ccncc1	12	1	-1	nt	3	nt	nt	nt
Oc1ccc(Cl)c2cccnc12	9	nt	nt	nt	nt	nt	nt	nt
COCCCNC(=O)CCc1c(C)nc2c(c(C)nn2-c2ccccc2)c1C	0	2	-5	nt	4	nt	nt	nt
CN(Cc1ccccc1)S(=O)(=O)CCNC(=O)c1ccc2c(c1)OCO2	-2	1	-2	nt	2	nt	nt	nt
COc1ccc(CCNC(=O)CCCOc2ccc(Cl)cc2)cc1OC	6	0	-3	nt	-2	nt	nt	nt
COc1ccc(N2CCN(C(=O)CN3C(=O)NC(C)(C4CC4)C3=O)CC2)cc1 (centres undefined)	4	-1	1	nt	10	nt	nt	nt
Cc1cc(NCCCN2CCOCC2)n2ncc(-c3ccc(Cl)cc3)c2n1	4	17	13	-0.4	65*	-7	62*	69*
Cc1nc2sc(C(N)=O)c(N)c2c(C)c1CC(=O)c1ccccc1	3	5	4	0.43	58*	5	62*	31
CSc1ccc(/C=C/c2ccc3cccc(O)c3n2)cc1	8	2	-1	-1.5	-40	-2	nt	nt
Cc1cc(C)n(CCCN2CCC(C(=O)Nc3cccc(-c4cccc(F)c4)c3)CC2)n1	41	1	-3	nt	58*	nt	56*	74*
COc1ccccc1CN(C)C(=O)c1ccc(S(=O)(=O)Nc2c(C)n(C)n(-c3ccccc3)c2=O)cc1	1	0	-2	nt	-13	nt	nt	nt
CC(=O)Nc1ccc(NC(=O)C(C)OC(=O)c2ccc3ccccc3n2)cc1 (centres undefined)	-2	2	0	nt	11	nt	nt	nt
SMILES	Beta2AR agonist	UPR CHOP act	UPR XBP1 act	Dynein cargo inh	Mdm2 MdmX PPI	MDM2 E3 inh	Mdm2 MdmX conf	Full FLuc ctr
CC1CC(C)CN(CCCNS(=O)(=O)c2ccc3c(c2)oc(=O)n3C)C1 (centres undefined)	-56	4	-4	nt	-8	nt	nt	nt
Cc1ccc(-c2nn3c(C)nnc3c3ccccc23)cc1S(=O)(=O)NCc1ccccc1	-4	0	2	2.5	26	-6	nt	nt
COc1ccc(C(=O)OC(C)C(=O)NC(C)CCc2ccccc2)cc1OC (centres undefined)	-8	-2	-5	nt	-5	nt	nt	nt
CCOC(=O)c1c(C)[nH]c(C)c1C(=O)COC(=O)/C=C/c1ccc(OC)cc1	0	2	-2	nt	69*	nt	77*	53*
Nc1nc(SCc2ccccc2Cl)nc2nc3c(cc12)CCCC3	-7	0	0	-0.84	14	0	nt	nt
COc1cccc(Cl)c1NC(=O)N1CCN(c2cc(C)nc3ccccc23)CC1	12	-2	-4	1.3	55*	-10	24	nt
O=C(CN(C(=O)CCC(=O)Nc1ccccn1)C1CCCC1)NCc1ccc(F)cc1	-7	2	-1	nt	-22	nt	nt	nt
CCOc1ccccc1C(=O)N1CCN(c2cccc(Cl)c2)CC1	18	2	12	-0.74	74*	-18	63*	93*
COc1ccc(/C=C/C(=O)NC(=S)Nc2cc3oc4ccccc4c3cc2OC)cc1	-1	0	-1	-0.14	90*	-3	21	nt
Cc1ccc2nc(NC(=O)c3ccccn3)sc2c1	2	9	-11	-0.17	100*	-88	90*	56*
COC(=O)c1ccc(C)c(NS(=O)(=O)c2ccc3c(c2)OCCO3)c1	-1	-2	6	-0.46	64*	-16	60*	78*
Cc1nn(-c2ccccc2Cl)c2sc(C(=O)Nc3nnc(C4CC4)s3)cc12	2	-1	2	-1.3	74*	-1	7	nt
